The values that follow come from ChEMBL document CHEMBL3627638, “Mixed up minor groove binders: Convincing A·T specific compounds to recognize a G·C base pair” (Bioorg Med Chem Lett, 2015).

In assay [1] the test system is Nucleic Acid. Description: Binding affinity to hairpin oligomer duplex A4T4 DNA (unknown origin) assessed as change in melting temperature at 2:1 drug/DNA ratio by spectrophotometry. Type of assay: nucleic-acid assay.
Assay [2] deals with Nucleic Acid. Description: Binding affinity to hairpin oligomer duplex A4GT4 DNA (unknown origin) assessed as change in melting temperature at 2:1 drug/DNA ratio by spectrophotometry. Type of assay: nucleic-acid assay.
Assay [3] has as its system Nucleic Acid. The assay can be described thus: Binding affinity to hairpin oligomer duplex A4GCT4 DNA (unknown origin) assessed as change in melting temperature at 2:1 drug/DNA ratio by spectrophotometry. Type of assay: nucleic-acid assay.
The target in assay [4] is Nucleic Acid. Description: Binding affinity to biotinylated-hairpin oligomer duplex A4GT4 DNA (unknown origin) by surface plasmon resonance method in presence of 0.1 M Na+ ion. Type of assay: nucleic-acid assay, Homo sapiens. The method, boiled down: (§1)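 SPR sensorgrams recorded for ligand injected over immobilized hairpin DNA at a concentration series: 2, 3, 5, 7, 10 and 15 nM for A4GT4, higher concentrations for A4IT4 and A4T4.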
(In general: SPR reads the build-up and loss of mass on a sensor chip optically.)

The subject of assay [5] is Nucleic Acid. The assay can be described thus: Binding affinity to biotinylated-hairpin oligomer duplex A4T4 DNA (unknown origin) by surface plasmon resonance method. Type of assay: nucleic-acid assay. As to conditions: Homo sapiens. The method, boiled down:
as §1

Assay [6] has as its system Nucleic Acid. The assay can be described thus: Binding affinity to biotinylated-hairpin oligomer duplex A4GCT4 DNA (unknown origin) by surface plasmon resonance method. The settings on record: Homo sapiens. Type of assay: nucleic-acid assay.
The target in assay [7] is Nucleic Acid. Description: Binding affinity to biotinylated-hairpin oligomer duplex A4IT4 DNA (unknown origin) by surface plasmon resonance method. Type of assay: nucleic-acid assay, Homo sapiens. The method, boiled down:
as §1

In assay [8] the test system is Nucleic Acid. The assay can be described thus: Binding affinity to hairpin oligomer duplex A4GT4 DNA (unknown origin) at 4:1 drug/DNA ratio by ESI mass spectrometry. Type of assay: nucleic-acid assay. The settings on record: Homo sapiens. The method, boiled down: (§2)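 Competition ESI-MS run on a mixture of DNA sequences with a pure GC sequence as non-binding internal standard. Ligand was titrated at 1:1, 2:1 and 4:1 mole ratios to each single sequence (e.g. 10 μM ligand to 5 μM DNA). Relative peak intensities of free DNA and ligand-DNA complexes were compared.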

For assay [9], the system named is Nucleic Acid. Description: Binding affinity to hairpin oligomer duplex A4GCT4 DNA (unknown origin) by ESI mass spectrometry. Type of assay: nucleic-acid assay. The settings on record: Homo sapiens.
Assay [10] relates to Nucleic Acid. The assay can be described thus: Binding affinity to hairpin oligomer duplex A4GT4 DNA (unknown origin) by circular dichroism method. Type of assay: nucleic-acid assay. As to conditions: Homo sapiens. The method, boiled down: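 Ligand titrated incrementally into the DNA, with CD spectra followed in the DNA region (230 to 290 nm).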
In general terms: CD spectra are sensitive to the conformation of chiral molecules.

Assay [11] relates to DNA. Description: Binding affinity to AATTCAATT-AATTGAATT DNA fragment (unknown origin) by DNaseI footprinting analysis. Type of assay: nucleic-acid assay. The settings on record: Homo sapiens.
For assay [12], the system named is DNA. The assay can be described thus: Binding affinity to AATTGCAATT-AATTGCAATT DNA fragment (unknown origin) by DNaseI footprinting analysis. The settings on record: Homo sapiens. Type of assay: nucleic-acid assay.
Assay [13] relates to DNA. Description: Binding affinity to A4CT4-A4GT4 DNA fragment (unknown origin) by DNaseI footprinting analysis. Type of assay: nucleic-acid assay. As to conditions: Homo sapiens.
Assay [14] concerns Nucleic Acid. The assay can be described thus: Binding affinity to hairpin oligomer duplex A4T4 DNA (unknown origin) at 4:1 drug/DNA ratio by ESI mass spectrometry. As to conditions: Homo sapiens. Type of assay: nucleic-acid assay. The procedure, abridged:
as §2

The ΔTm is the change in melting temperature against a reference sample. One may read the Kd as the concentration at which binding is half-saturated.

Calls of active or inactive are those of the source. No cut-off for these calls is given here. Where only a bound is given, the exact number is not on record here.

Consider `N=C(N)c1ccc2nc(-c3ccc(OCc4cccc(COc5ccc(-c6nc7ccc(C(=N)N)cc7[nH]6)cc5)n4)cc3)[nH]c2c1`, for which the results for the thermal shift (ΔTm) with Nucleic Acid [1], with Nucleic Acid [2] and in the assay with Nucleic Acid [3] were 15 °C, 22 °C and 8 °C, respectively. Besides, the Kd on Nucleic Acid [4] was determined as 0.015 nM; at Nucleic Acid [7], 1.2 nM. Also, the outcome in the assay with Nucleic Acid [5], with Nucleic Acid [8], in the assay on Nucleic Acid [10], in the assay on DNA [11] and in the assay with DNA [13] was Active. Also, the outcome in the assay on Nucleic Acid [6], in the assay with Nucleic Acid [9] and in the assay with DNA [12] was inactive.

In the case of `N=C(N)c1ccc2nc(-c3ccc(OCc4cccc(COc5ccc(-c6nc7ccc(C(=N)N)cc7[nH]6)cc5)c4)cc3)[nH]c2c1`, the ΔTm in the assay with Nucleic Acid [1] is 21 °C; in the assay with Nucleic Acid [2], 17 °C; in the assay with Nucleic Acid [3], less than 1 °C. Also, the result in the assay with Nucleic Acid [14], in the assay with Nucleic Acid [8], in the assay on DNA [11], in the assay on DNA [12] and in the assay with DNA [13] was Active. Besides, in the assay with Nucleic Acid [9], the outcome was inactive.

For `N=C(N)c1ccc2nc(-c3ccc(-c4cccc(-c5ccc(-c6nc7ccc(C(=N)N)cc7[nH]6)cc5)n4)cc3)[nH]c2c1`, the ΔTm amounted to 24 °C in the assay on Nucleic Acid [1], 19 °C in the assay on Nucleic Acid [2] and 5 °C in the assay on Nucleic Acid [3]. Besides, the outcome with Nucleic Acid [14] and in the assay on Nucleic Acid [8] was Active. For the same compound, the outcome in the assay with Nucleic Acid [9] was inactive.

For `CN1CCN(c2ccc3nc(-c4ccc(OCc5cccc(COc6ccc(-c7nc8ccc(N9CCN(C)CC9)cc8[nH]7)cc6)n5)cc4)[nH]c3c2)CC1`, the figures for the ΔTm in the assay with Nucleic Acid [1], with Nucleic Acid [2] and in the assay with Nucleic Acid [3] were 14 °C, 19 °C and 6 °C, respectively.
